# Laboratory results published in ChEMBL document CHEMBL4732262, “Identification of two novel thiophene analogues as inducers of autophagy mediated cell death in breast cancer cells” (Bioorg Med Chem, 2021).
# Activity calls are given as the source filed them. The rule behind the calls is not given here.
# Experiments:
# MDA-MB-231 = test: Induction of apoptosis in human MDA-MB-231 cells assessed as late apoptotic cells at 2.5 uM after 24 hrs by annexin V-FITC/Propidium iodide staining based flow cytometric analysis (reference value: 0.08%); format: functional
# MCF7 = test: Induction of autophagy in human MCF7 cells expressing GFP tagged LC3-2 assessed as increase in […] puncta formation at 2.5 uM after 24 hrs by confocal microscopic analysis; format: functional, cell-based
# Procedure, shortened: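 MCF7 cells (~1 × 10^6) at 70% confluency on glass-bottom dishes were transiently transfected with GFP-LC3 (Lipofectamine 3000). 24 h later they received 2.5 µM compound or DMSO for another 24 h. Nuclei were stained with Hoechst 33342 and lysosomes with LysoTracker Red DND-99, then imaged by live-cell confocal microscopy. LC3 puncta were counted in at least 10 cells from 3 fields. Two independent experiments.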
Structure (SMILES),Activity (MDA-MB-231) [%],Activity (MCF7)
O=C1C(=O)c2ccsc2-c2ccccc21,10.9,Active
O=C1C(=O)c2sccc2-c2ccccc21,14.9,Active
